Test results published in PMC4191588 (Journal of Medicinal Chemistry, 2014).
Values belong to the compound of their own block, whether it stands above or below them.

Tests used:
[1] = test system: H1299 cells; test: Colony formation assay in H1299 cells; type: cell-based, human; conditions: for effect on cell survival (in words) / reduction of colony formation: H1299 cells, 5 μM, 7 days; for reduction of colony formation: relative to DMSO
[2] = test system: Ub-PCNA in H1299 cells; test: Western blot of monoubiquitinated PCNA; type: cell-based, human; conditions: 4 hr; for change in Ub-PCNA (in words): H1299 cells, 1, 5, and 25 µM; for lowest concentration at which an increase in Ub-PCNA was observed: H1299 cells
[3] = test system: 451 kinases; conditions: cited from earlier work
[4] = test system: small panel of DUBs; conditions: cited from earlier work
[5] = target: USP1/UAF1 (Homo sapiens, UniProt O94782); test: USP1/UAF1 quantitative high-throughput screening; type: biochemical
[6] = Aqueous chemical stability; type: physicochemical; conditions: aqueous solution at room temperature
[7] = test system: Caco-2; test: Caco-2 permeability; type: in vitro ADME
[8] = test system: Ca^2+ channel; test: CEREP LeadProfilingScreen2 radioligand binding; conditions: 10 μM, duplicate
Summary of the method: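 Test compound run at 10 μM in a commercial lead-profiling panel of 80 GPCRs, ion channels and transporters.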

[9] = Mouse plasma stability; type: in vitro ADME
[10] = Preliminary in vivo PK studies

USP1/UAF1, sequence (O94782 whole entry): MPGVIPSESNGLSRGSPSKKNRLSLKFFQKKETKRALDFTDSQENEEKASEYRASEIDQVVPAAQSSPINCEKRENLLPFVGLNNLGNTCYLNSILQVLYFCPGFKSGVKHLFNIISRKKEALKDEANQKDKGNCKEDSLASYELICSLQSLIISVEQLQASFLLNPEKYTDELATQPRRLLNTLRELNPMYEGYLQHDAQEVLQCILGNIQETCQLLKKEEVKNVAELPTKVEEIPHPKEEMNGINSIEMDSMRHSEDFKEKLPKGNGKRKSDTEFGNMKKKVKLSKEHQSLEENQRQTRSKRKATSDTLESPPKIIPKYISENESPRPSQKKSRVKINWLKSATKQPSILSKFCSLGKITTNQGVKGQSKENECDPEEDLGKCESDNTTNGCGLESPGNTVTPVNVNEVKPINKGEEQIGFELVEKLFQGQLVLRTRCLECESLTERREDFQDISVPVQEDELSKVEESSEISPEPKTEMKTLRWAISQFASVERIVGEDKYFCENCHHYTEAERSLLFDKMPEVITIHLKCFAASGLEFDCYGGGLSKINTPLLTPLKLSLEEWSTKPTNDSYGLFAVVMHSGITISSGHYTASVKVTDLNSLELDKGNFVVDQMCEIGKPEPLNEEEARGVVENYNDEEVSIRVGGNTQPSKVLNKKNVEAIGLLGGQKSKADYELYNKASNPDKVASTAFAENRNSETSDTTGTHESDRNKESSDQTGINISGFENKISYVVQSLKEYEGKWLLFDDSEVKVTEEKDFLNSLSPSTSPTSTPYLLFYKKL
USP1/UAF1, sequence (Q8TAF3 whole entry partner): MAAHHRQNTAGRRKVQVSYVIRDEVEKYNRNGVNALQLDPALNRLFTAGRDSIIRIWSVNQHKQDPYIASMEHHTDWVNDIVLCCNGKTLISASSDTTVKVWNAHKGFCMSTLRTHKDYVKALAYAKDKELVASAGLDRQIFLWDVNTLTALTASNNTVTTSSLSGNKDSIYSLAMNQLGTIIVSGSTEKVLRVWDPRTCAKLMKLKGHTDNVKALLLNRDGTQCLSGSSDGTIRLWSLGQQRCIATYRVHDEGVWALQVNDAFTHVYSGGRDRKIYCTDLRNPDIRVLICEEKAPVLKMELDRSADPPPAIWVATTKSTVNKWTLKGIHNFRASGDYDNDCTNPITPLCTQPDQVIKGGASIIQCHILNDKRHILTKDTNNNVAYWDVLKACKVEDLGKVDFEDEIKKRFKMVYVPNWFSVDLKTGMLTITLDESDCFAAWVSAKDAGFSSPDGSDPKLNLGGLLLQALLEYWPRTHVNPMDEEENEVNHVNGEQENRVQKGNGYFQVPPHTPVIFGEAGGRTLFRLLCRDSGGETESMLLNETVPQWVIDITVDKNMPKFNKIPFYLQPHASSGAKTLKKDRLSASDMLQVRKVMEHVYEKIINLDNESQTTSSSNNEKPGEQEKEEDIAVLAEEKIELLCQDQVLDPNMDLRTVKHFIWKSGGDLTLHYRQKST

Structure (SMILES): FC(F)(F)c1ccccc1-c1nc(NCc2cccs2)c2ccccc2n1 [Compound 1, N-(Thiophen-2-ylmethyl)-2-(2-(trifluoromethyl)phenyl)quinazolin-4-amine]
effect on cell survival (in words) [1]: minimal
change in Ub-PCNA (in words) [2]: dose-dependent increase in Ub-PCNA
appreciable inhibition among 451 kinases [3]: only one of 451 kinases
activity against a small panel of DUBs [4]: no significant activity

activity toward USP1/UAF1 (in words) [5]: inactivity
Structure (SMILES): FC(F)(F)c1cccc(-c2nc(NCc3ccc(-c4cccnc4)cc3)c3ccccc3n2)c1 [Compound 22]

activity toward USP1/UAF1 (in words) [5]: inactivity
Structure (SMILES): FC(F)(F)c1ccc(-c2nc(NCc3ccc(-c4cccnc4)cc3)c3ccccc3n2)cc1 [Compound 23]

Structure (SMILES): CC(C)c1ccccc1-c1nc(NCc2ccc(-c3cccnc3)cc2)c2occc2n1 [Compound 48, 2-(2-Isopropylphenyl)-N-(4-(pyridin-3-yl)benzyl)furo[3,2-d]pyrimidin-4-amine]
reduction of colony formation [1]: greater than 70%

Structure (SMILES): COc1cnc(-c2ccccc2C(C)C)nc1NCc1ccc(-c2cccnc2)cc1 [Compound 49, 2-(2-Isopropylphenyl)-5-methoxy-N-(4-(pyridin-3-yl)benzyl)pyrimidin-4-amine]
reduction of colony formation [1]: greater than 70%

activity toward USP1/UAF1 (in words) [5]: complete loss of activity
Structure (SMILES): Cc1cnc(-c2ccccc2C(C)C)nc1NCC1CCN(C)CC1 [Compound 58]

Structure (SMILES): Cc1cnc(-c2ccccc2C(C)C)nc1NCC1CCN(c2cccnc2)CC1 [Compound 64, 2-(2-Isopropylphenyl)-5-methyl-N-((1-(pyridin-3-yl)piperidin-4-yl)methyl)pyrimidin-4-amine]
reduction of colony formation [1]: greater than 70%
change in Ub-PCNA (in words) [2]: dose-dependent increase in Ub-PCNA
lowest concentration at which an increase in Ub-PCNA was observed [2]: 1 µM

Structure (SMILES): Cc1cnc(-c2ccccc2C(C)C)nc1NCc1ccc(-n2ccnc2)cc1 [Compound 69, N-(4-(1H-Imidazol-1-yl)benzyl)-2-(2-isopropylphenyl)-5-methylpyrimidin-4-amine]
reduction of colony formation [1]: greater than 70%

stability in PBS buffer, assay buffer, pH 2, pH 9 (in words) [6]: stable
Caco-2 (A→B) Papp [7]: 22.98 10^–6 cm/s
inhibition of Ca^2+ channel [8]: > 50%
stability in mouse plasma (in words) [9]: stable
clearance [10]: > 70 mL/min/kg
Structure (SMILES): Cc1cnc(-c2ccccc2C(C)C)nc1NCc1ccc(-n2ccnn2)cc1 [Compound 70, N-(4-(1H-1,2,3-Triazol-1-yl)benzyl)-5-methyl-2-(2-isopropylphenyl)pyrimidin-4-amine]
reduction of colony formation [1]: greater than 70%
change in Ub-PCNA (in words) [2]: dose-dependent increase in Ub-PCNA
lowest concentration at which an increase in Ub-PCNA was observed [2]: 1 µM

activity toward USP1/UAF1 (in words) [5]: lost all activity
Structure (SMILES): Cc1cnc(-c2ccccc2C2COC2)nc1NCc1ccc(-c2cccnc2)cc1 [Compound 72, 5-methyl-2-(2-(oxetan-3-yl)phenyl)-N-(4-(pyridin-3-yl)benzyl)pyrimidin-4-amine]

Structure (SMILES): Cc1cnc(-c2ccccc2C2COC2)nc1NCc1ccc(-n2ccnn2)cc1 [Compound 77, N-(4-(1H-1,2,3-Triazol-1-yl)benzyl)-5-methyl-2-(2-(oxetan-3-yl)phenyl)pyrimidin-4-amine]
effect on cell survival (in words) [1]: no effect
EC50 ([1]; Homo sapiens, NCI-H1299, read-out: EC50 cell survival (colony formation)): > 25 µM
activity toward USP1/UAF1 (in words) [5]: lost all activity
